SMILES strings stand for the structures.

The nature of data set [1]: Cytotoxicity against human HuH7 cells assessed as reduction in cell viability. Type of data set: cell-based, Huh-7. The settings on record: read-out: TD50 (the source's name).
In data set [2] the test system is Hepatitis C virus. Kind of data set: Antiviral activity against HCV genotype 1b Con1 infected in human HuH7 replicon cells assessed as inhibition of viral replication after 3 days by luciferase reporter gene assay. The settings on record: subtype 1b Con1, Huh-7, 72 h. Type of data set: functional, organism-based, Hepacivirus hominis. Put shortly: (§1)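 Stable subgenomic replicon cell lines (genotype 1a-H77 or 1b-Con1) carrying a luciferase reporter; compounds added in DMEM with 5% FBS, cells incubated 3 days with or without compound, then lysed and luciferase activity read; EC50 from nonlinear regression fit to 4-parameter logistic equation.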

Data set [3] concerns Hepatitis C virus. Kind of data set: Antiviral activity against HCV genotype 1a H77 infected in human HuH7 replicon cells assessed as inhibition of viral replication after 3 days by luciferase reporter gene assay. The data set is classed as functional, organism-based, Hepacivirus hominis. The settings on record: subtype 1a H77, Huh-7, 72 h. Put shortly:
as §1
Background: Replicon systems follow genome replication, usually without infectious particles.

The nature of data set [4]: Prodrug conversion in Beagle dog liver assessed as nucleotide triphosphate level at 5 mg/kg, po co-dosed with 5 mg/kg sofosbuvir measured after 4 hrs by LC-MS/MS analysis. To be noted: in vivo. The data set is classed as ADME, organism-based, Canis lupus familiaris. Put shortly:
(§2)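 Beagle dogs (3 per time point) given single oral prodrug 5 mg/kg in EtOH:PEG-400:Phosal 53 MCT (10:30:60, w/w), cassette-dosed with sofosbuvir 5 mg/kg as internal standard; liver biopsies at 4 or 24 h, flash frozen, triphosphate measured by LC-MS/MS.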

A short description of data set [5]: Aqueous solubility of compound in pH 7.4 phosphate buffer. The data set is classed as physicochemical.
Data set [6] can be described thus: Unbound drug level in human plasma. The data set is classed as ADME, cell-free.
Data set [7] can be described thus: Stability in human plasma assessed as parent compound remaining after 4 hrs. The data set is classed as ADME, cell-free. To be noted: read-out: Stability. Summed up: (§3)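 Prodrug incubated 4 h at 37 °C in dog or human plasma; result given as percent parent remaining.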
A short description of data set [8]: Distribution coefficient, logD of compound by HT-LCMS analysis. The settings on record: octanol/water. The data set is classed as physicochemical.
The test system of data set [9] is Hepatitis C virus. Put plainly: Antiviral activity against HCV genotype 1b Con1 over expressing CES1 infected in human HuH7 replicon cells assessed as inhibition of viral replication after 3 days by luciferase reporter gene assay. Type of data set: functional, organism-based, Hepacivirus hominis. The settings on record: subtype 1b Con1, Huh-7, 72 h.
A short description of data set [10]: Prodrug conversion in Beagle dog liver assessed as nucleotide triphosphate level at 5 mg/kg, po administered as single dose measured after 24 hrs by LC-MS/MS analysis. Type of data set: ADME, organism-based, Canis lupus familiaris. The settings on record: in vivo.
Data set [11] can be described thus: Prodrug conversion in human primary hepatocytes assessed as nucleotide triphosphate level at 100 uM incubated for 4 hrs followed by compound wash-out for 20 hrs and measured following 4 hrs incubation period by LC-MS/MS analysis. The data set is classed as ADME, cell-based, Hepatocyte. Summed up: (§4)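 Cryopreserved primary human hepatocytes plated ~55,000 viable cells/well on collagen, medium changed after 4–6 h to Williams E maintenance medium with Geltrex 0.35 mg/mL, overnight at 37 °C; prodrug 100 µM for 4 h, then washed; second plate held a further 20 h drug-free; cells washed with ice-cold HBSS, triphosphate measured by LC-MS/MS at 4 or 24 h.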

Data set [12] can be described thus: Prodrug conversion in Beagle dog liver assessed as nucleotide triphosphate level at 5 mg/kg, po administered as single dose measured after 4 hrs by LC-MS/MS analysis. The data set is classed as ADME, organism-based, Canis lupus familiaris. The settings on record: in vivo.
Data set [13] in a line: Prodrug conversion in human primary hepatocytes assessed as nucleotide triphosphate level at 100 uM incubated for 4 hrs and followed by compound washout for 20 hrs and measured following 24 hrs incubation period by LC-MS/MS analysis. The data set is classed as ADME, cell-based, Hepatocyte. Summed up:
as §4

Data set [14] can be described thus: Unbound drug level in dog plasma. The data set is classed as ADME, cell-free, Canis lupus familiaris.
Data set [15] is described as follows: Intrinsic clearance in dog hepatocytes. To be noted: read-out: CLH (converted). Type of data set: ADME, cell-based, Canis lupus familiaris, Hepatocyte.
Data set [16] is described as follows: Stability in dog plasma assessed as parent compound remaining after 4 hrs. The settings on record: read-out: Stability. Type of data set: ADME, cell-free, Canis lupus familiaris. Put shortly:
as §3

Data set [17] is described as follows: Prodrug conversion in Beagle dog liver assessed as nucleotide triphosphate level at 5 mg/kg, po co-dosed with 5 mg/kg sofosbuvir measured after 24 hrs by LC-MS/MS analysis. The data set is classed as ADME, organism-based, Canis lupus familiaris. The settings on record: in vivo. Put shortly:
as §2

For orientation: EC50 means the concentration at which the effect is half-maximal. For the molecule `CC(C)OC(=O)[C@H](C)N[P@](=O)(OC[C@H]1O[C@@H](n2ccc(=O)[nH]c2=O)[C@](C)(Cl)[C@@H]1O)Oc1ccccc1`, the CC50 in data set [1] is more than 100000 nM. Further, the results for the EC50 in the data set with Hepatitis C virus [2] and in the data set with Hepatitis C virus [3] were 167 nM and 139 nM, respectively.
The corresponding values for `CC(C)OC(=O)[C@H](C)N[P@](=O)(OC[C@H]1O[C@@H](n2ccc(=O)[nH]c2=O)C(Br)(Br)[C@@H]1O)Oc1ccccc1` are more than 100000 nM, 522 nM and 408 nM.
A word on the solubility: it is the concentration that dissolves in the medium under given conditions. Read a low solubility as little dissolved substance. For orientation: fraction unbound means the share of the substance not bound to proteins or other matrix. Low values mean extensive binding, high ones weak binding. In general, logD refers to lipophilicity at a set pH, counting ionised and neutral species. A lower logD goes with a more hydrophilic compound. `CC(C)OC(=O)C(C)(C)NP(=O)(OC[C@H]1O[C@@H](n2ccc(=O)[nH]c2=O)[C@](Cl)(Br)[C@@H]1O)Oc1ccccc1` (stereo partly drawn): the Drug metabolism in [4] was 4.2 µM; in data set [10] it was 0.244 µM; in data set [11], 157 µM; in data set [12] it was 0.713 µM; in data set [13] it was 40 µM; in data set [17], 3.43 µM. For the same molecule, the solubility in data set [5] was more than 200 µM. The fraction unbound amounted to 0.193 in data set [6] and 0.13 in data set [14]. For the same molecule, the results for the EC50 in the data set with Hepatitis C virus [2], in the data set on Hepatitis C virus [9] and in the data set with Hepatitis C virus [3] were 1380 nM, 162 nM and 1090 nM, respectively. Also, the remaining at 4 h in [7] and in data set [16] was 100% each time. In data set [8], this molecule registered a logD of 3.3. Moreover, in data set [15], the CLint scaled was 133 mL/min/kg.
For the molecule `CC(C)OC(=O)[C@H](C)N[P@](=O)(OC[C@H]1O[C@@H](n2ccc(=O)[nH]c2=O)[C@@](C)(F)[C@@H]1O)Oc1ccccc1`, the CC50 in [1] is more than 32000 nM. The EC50 in the data set with Hepatitis C virus [2] and in the data set on Hepatitis C virus [3] was more than 10000 nM throughout.
`CC(C)OC(=O)[C@H](C)N[P@@](=O)(OC[C@H]1O[C@@H](n2ccc(=O)[nH]c2=O)[C@](Cl)(Br)[C@@H]1O)Oc1ccccc1`: the Drug metabolism in [4] was 1.76 µM; in data set [10], 0.036 µM; in [11], 102 µM; in [12], 0.143 µM; in [13], 24 µM; in [17], 1.26 µM. The molecule also gave a solubility in data set [5] of more than 200 µM. The figures for the concentration giving a half-maximal response (EC50) in the data set on Hepatitis C virus [2], with Hepatitis C virus [9] and in the data set on Hepatitis C virus [3] were 515 nM, 218 nM and 412 nM, respectively. Moreover, the logD in data set [8] came to 3.21.
Consider `CC(C)OC(=O)[C@H](C)N[P@](=O)(OC[C@H]1O[C@@H](n2ccc(=O)[nH]c2=O)C(F)(F)[C@@H]1O)Oc1ccccc1`, for which the CC50 in [1] came out at 384 nM. Further, the EC50 in the data set with Hepatitis C virus [2] was 286 nM; in the data set on Hepatitis C virus [3] it was 226 nM.
The corresponding values for `CC(C)OC(=O)[C@H](C)N[P@](=O)(OC[C@H]1O[C@@H](n2ccc(=O)[nH]c2=O)[C@](F)(Br)[C@@H]1O)Oc1ccccc1` are 26500 nM, 2500 nM and 3030 nM.
The corresponding values for `CC(C)OC(=O)[C@H](C)N[P@](=O)(OC[C@H]1O[C@@H](n2ccc(=O)[nH]c2=O)[C@@](Cl)(Br)[C@@H]1O)Oc1ccccc1` are more than 100000 nM, 258 nM and 200 nM.
The corresponding values for `CC(C)OC(=O)[C@H](C)N[P@](=O)(OC[C@H]1O[C@@H](n2ccc(=O)[nH]c2=O)C(C)(C)C1O)Oc1ccccc1` (single isomer, unassigned) are 31600 nM, 4750 nM and 5630 nM.

These data come from ChEMBL document CHEMBL4609978, “Synthesis and evaluation of 2'-dihalo ribonucleotide prodrugs with activity against hepatitis C virus” (Bioorg Med Chem, 2020).
